# OX1R antag-1: OX1R (HCRTR1) antagonists, primary screen, fluorescence, CHO/OX1R cells, Fluo-8 calcium, orexin A; Fluo-8 calcium fluorescence; inhibition, % at 5 µM; actives 0.43% (n = 330,000); AID 434989, 2010;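 active means inhibition above its plate's threshold, mean inhibition of all tested compounds on the plate plus 3 SD, cut at about 37% in these data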;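 further: 0% = orexin A challenge wells and 100% = SB-334867-A antagonist wells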
# TAAR1 antagonist: human TAAR1 antagonists, primary screen, Fluo-8 calcium fluorescence, CHO RD-HGA16 cells; antagonist; AID 624466, 2012; actives 1.5% (n = 360,000); inhibition, % at 3 µM;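 active means inhibition above a per-plate cutoff, the mean inhibition of test compounds on that plate plus 3 SD, cut at about 49% in these data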;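 further: 0% = DMSO plus EC80 beta-PEA response and 100% = DMSO alone without agonist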
# Target sequence (Q96RJ0 whole entry, looked up): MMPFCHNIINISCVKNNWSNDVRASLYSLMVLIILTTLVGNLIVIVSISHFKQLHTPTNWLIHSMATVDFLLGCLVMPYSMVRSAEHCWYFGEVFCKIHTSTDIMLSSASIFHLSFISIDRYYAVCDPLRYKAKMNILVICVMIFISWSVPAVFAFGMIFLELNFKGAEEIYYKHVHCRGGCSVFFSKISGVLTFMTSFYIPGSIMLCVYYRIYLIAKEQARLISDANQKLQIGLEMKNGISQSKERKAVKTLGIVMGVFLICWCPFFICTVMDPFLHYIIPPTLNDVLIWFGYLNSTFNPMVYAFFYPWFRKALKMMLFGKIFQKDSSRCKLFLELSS
#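 Material: CHO RD-HGA16 cells bearing hTAAR1; compound dosing: one-point dosing, 3 µM nominal final; schedule: dye loading 75 min at 37 °C, then 30 min room temperature; measured by: calcium fluorescence with Fluo-8; control set: vehicle and agonist controls; replication: n of 1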
# TAAR1 agonist: human TAAR1 agonists, primary screen, Fluo-8 calcium fluorescence, CHO RD-HGA16 cells; activation, % at 3 µM; AID 624467, 2012; actives 0.99% (n = 360,000); Trace amine-associated receptor 1 (Homo sapiens), Q96RJ0; vehicle wells 0%, saturating PEA agonist 100%;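 active means activation above the mean activation of all test compounds in the run plus 3 SD, cut at about 38% in these data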
#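 Repeats: no replicates (n 1) | Material: CHO-derived RD-HGA16 cells with stable Gα16 and human TAAR1 | Technique: Kinetic Fluo-8 calcium fluorescence | Schedule: 17-24 h seeding, 75 min 37 °C dye, 30 min RT | Evaluation: % activation from peak over basal fluorescence ratio, DMSO-to-PEA scaled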
# OX1R antag-2: antagonists of human orexin 1 receptor (OX1R); Orexin/Hypocretin receptor type 1 (Homo sapiens), O43613; inhibition, % at 6.6 µM; OX1R-expressing cells, FRET antagonist read-out; actives 1.8% (n = 330,000); in the data active means inhibition mostly above about 38%, no sharp cut-off; inactive means mostly below about 40%;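 further: 0% = agonist challenge alone and 100% = reference antagonist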
# GPR7 antagonist: GPR7 receptor antagonists, primary screen, cell-based, fluorescence, single concentration; Neuropeptides B/W receptor type 1 (Homo sapiens), P48145; GPR7-expressing cells, fluorescence antagonist assay; inhibition, % at 4.4 µM; actives 1.1% (n = 290,000); in the data active means inhibition above about 16%, passing the limit was not always enough;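 further: cells stimulated with the agonist NPW; 0% = agonist with vehicle and 100% = vehicle without agonist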
# Target sequence (P48145 whole entry, looked up): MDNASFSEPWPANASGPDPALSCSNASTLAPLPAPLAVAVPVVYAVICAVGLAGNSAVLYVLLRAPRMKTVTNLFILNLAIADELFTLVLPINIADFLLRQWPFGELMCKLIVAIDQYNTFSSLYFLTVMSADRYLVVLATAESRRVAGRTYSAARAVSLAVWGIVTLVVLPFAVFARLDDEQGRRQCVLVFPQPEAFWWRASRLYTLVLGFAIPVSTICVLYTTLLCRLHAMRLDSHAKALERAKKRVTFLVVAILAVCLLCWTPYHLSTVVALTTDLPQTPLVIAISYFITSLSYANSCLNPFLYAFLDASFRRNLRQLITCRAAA
# CHO parental Ca: ATP-evoked calcium signal inhibitors, parental CHO, primary screen, counter-screen for OX1R antagonist project, cell-based, fluorescence, Fluo-8 calcium dye; parental CHO-K1, ATP-induced calcium, Fluo-8 fluorescence; inhibition, % at 5.6 µM; actives 0.63% (n = 330,000); AID 463079, 2010;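 active means inhibition above that plate's mean sample inhibition plus 3 SD, cut at about 26% in these data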;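 further: 0% = ATP-challenged DMSO wells and 100% = DMSO wells without ATP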
#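 Assay system – parental CHO cells · Reagent – ATP stimulus · Detection – intracellular calcium via Fluo-8 no-wash fluorescent dye · Evaluation – percent inhibition of ATP-evoked calcium rise, normalized to controls · Controls – ATP wells versus no-ATP DMSO wells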
# The depositor's hits bear a star; x = no result given. Rows were chosen to be rich in hits. Some 4.5% of all compounds tested hit in one or more screens of this group.
SMILES,OX1R antag-1,TAAR1 antagonist,TAAR1 agonist,OX1R antag-2,GPR7 antagonist,CHO parental Ca
CCOC(=O)C1CCN(C(=O)c2cc3cc(C)ccc3[nH]2)CC1,-27,7,6,-8,-4,0
COC(=O)C1=C(C)N(C)C(=NCc2cc(OC)c(OC)c(OC)c2)NC1c1ccc(C(F)(F)F)cc1 (stereo unspecified),x,-25,3,x,x,x
C[C@@H]1CN(S(=O)(=O)C(C)(C)C)[C@H](CCO)/C1=C\CCO,x,-15,3,x,x,x
CC1Sc2ccc(S(=O)(=O)N3CCC(C(=O)NCC(C)c4ccccc4)CC3)cc2NC1=O (stereo unspecified),15,46,42*,19,6,34*
Cc1oc2c(c1C(=O)N1CCC(C)CC1)C(=O)c1ccccc1C2=O,-31,8,4,67*,-5,-21
COC(=O)c1cn(NC(=O)Cc2cccc(C(F)(F)F)c2)c(=O)c2ccccc12,-8,-20,3,76*,-7,2
O=C(NNC(=O)c1ccccc1OCc1ccccc1)c1ccccc1F,-26,7,4,-5,-7,-13
O=C1c2cccc3cccc(c23)C(=O)N1c1cccnc1,-16,-27,5,48*,-12,-15
O=C(c1ccc([N+](=O)[O-])s1)N1CCc2ccccc21,-5,-10,-3,7,2,-1
C[C@@H]1CN(S(=O)C(C)(C)C)[C@H](CCO)/C1=C\c1ccccc1 (stereo partly specified),x,5,0,x,x,x
CC(=O)c1cccc(OCc2cc(C(=O)N(C)Cc3cnccn3)no2)c1,-22,-1,2,1,-16,-13
COc1cc(NC(=O)C2(C)CCCN(C(C)C)C2)cc(OC)c1OC (stereo unspecified),x,-13,2,x,x,x
O=C(Nc1ccc(Cl)cc1)c1cccs1,-10,-8,12,23,1,0
Cc1ccc(Cl)cc1N1CCN(S(=O)(=O)N2CCCCC2)CC1,-41,1,8,15,23*,-25
CCN(CC)c1ccc(/C=N\NC(=O)c2cccc3cc[nH]c23)cc1,-2,4,0,51*,1,-16
COC(=O)C1=C(C)N(Cc2ccccc2C(F)(F)F)C(=NCc2ccc(C(F)(F)F)cc2)NC1c1ccccc1 (stereo unspecified),x,-16,3,x,x,x
N#Cc1c(NC(=S)NC(=O)c2ccccc2)sc2c1CCCC2,-24,-15,4,14,2,-12
COc1ccc(S(=O)(=O)N2CCOC2CNC(=O)C(=O)NCCc2c[nH]c3ccccc23)cc1 (stereo unspecified),-2,35,17,14,-8,5
C[C@H](O)[C@@H]1CN2CCc3c([nH]c4ccccc34)[C@@H]2C[C@@H]1N(C)C(=O)NC1CCCCC1,x,1,1,x,x,x
Cc1ccc(NC(=O)COC(=O)Cn2cnc3ccccc32)c([N+](=O)[O-])c1,20,-8,4,74*,-13,38*
CC(=O)NCCNC(=O)C1(C)Cc2c(-c3cccc(C(F)(F)F)c3)ccnc2O1 (stereo unspecified),x,-18,0,x,x,x
O=S(=O)(Nc1ccc(F)cc1)c1ccc(S(=O)(=O)N2CCOCC2)cc1,19,38,61*,5,x,-5
COCCN(C(=O)COC(=O)c1ccccc1NCc1ccco1)c1c(N)n(Cc2ccccc2)c(=O)[nH]c1=O,-8,-5,0,42*,x,-21
CCCN(CC(=O)Nc1ccccc1OC)C(=O)c1ccc(S(=O)(=O)Nc2ccccc2)cc1,16,15,8,70*,x,1
Cc1ccc(S(=O)(=O)Nc2ccc3c(c2)OCCO3)cc1,-1,-19,3,20,0,0
SMILES,OX1R antag-1,TAAR1 antagonist,TAAR1 agonist,OX1R antag-2,GPR7 antagonist,CHO parental Ca
O=C(CSc1ncnc2[nH]ncc12)Nc1nc(-c2ccc(F)c(F)c2)cs1,45*,62*,24,52*,-9,42*
CCOC(=O)c1cccc(NC(=O)CCS(=O)(=O)c2cccs2)c1,-27,-9,3,17,-1,-12
C[C@H](NC(=O)c1ccccc1)C(=O)OCC(=O)Nc1ccc2c(c1)OCO2,9,49*,1,8,x,-13
CN1CCS/C1=C\C=C1/SC(=S)N(CC(=O)O)C1=O,x,12,45*,x,8,x
O=C1c2ccccc2-n2c1nc1ccccc1c2=O,13,5,1,54*,-12,0
O=C(Nc1ccc(C(=O)O)cc1)/C(=C\C=C\c1ccccc1)NC(=O)c1ccccc1Br,8,59*,2,18,-7,6
COc1cccc(CN(C)C(=O)c2ccccc2Sc2ccccc2C#N)c1,-21,21,3,24,8,-18
CCOC(=O)C1CCCN(c2cc(NCCCO)c([N+](=O)[O-])c3nonc23)C1 (stereo unspecified),-30,-17,6,73*,-4,-6
CCOC(=O)N1CCN(CC(=O)Nc2ccc(F)cc2F)CC1,0,8,-1,15,-2,28*
COc1cc(OC)cc(C(=O)Nc2ccc(NC(=O)c3ccco3)c(Cl)c2)c1,-29,4,0,24,25*,-14
COc1cc(-c2cc(=O)c3ccc(O)cc3o2)cc(OC)c1OC,x,2,1,x,x,x
CCN1CCN(c2ccc(NC(=O)CC3OC(=O)c4ccccc43)cc2C)CC1 (stereo unspecified),x,-6,0,x,x,x
Cc1cc(NC(=O)c2cccnc2Cl)ccc1NC(=O)c1cc2ccccc2o1,-22,24,40*,2,-3,-17
O=C(CCc1ccccc1)N/N=C/c1cc(Br)ccc1O,-13,15,5,11,-3,-9
CC1CCC2(CC1)NC(=O)N(CC(=O)Nc1ccc(N3CCOCC3)cc1)C2=O (stereo unspecified),6,-1,0,7,-1,71*
Cc1ccc(Oc2ncccc2N)c2c1CCC2,-8,-5,0,17,19*,-21
COC(=O)C1=CCCCC(O)=C1C(=O)OC,x,-25,2,x,x,x

# High-throughput results from PubChem.
